Source: ChEMBL document CHEMBL5550192, “Discovery of first-in-class PROTACs targeting maternal embryonic leucine zipper kinase (MELK) for the treatment of Burkitt lymphoma” (RSC Med Chem, 2024)
Calls of active or inactive are those of the source. The rule behind the calls is not given here.

Columns and labels:
[1] = target: T1, Protein cereblon/Maternal embryonic leucine zipper kinase (Homo sapiens, UniProt Q14680+Q96SW2); test: PROTAC activity at CRBN/MELK in human Ramos cells assessed as induction of MELK degradation by immunoblot analysis; type: cell-based
Method in brief: (§1)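 Ramos cells in 12-well plates (1 mL medium) treated with compound at various concentrations. Lysed in 2X SDS sample buffer and boiled 15 min. Proteins resolved on 10% SDS-PAGE and transferred to PVDF. Probed with MELK, mTOR or p-mTOR antibodies, with β-actin/β-tubulin as loading controls. ECL detection, band densitometry, DC50 from nonlinear regression.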
Target sequence in this assay (Q14680 whole entry): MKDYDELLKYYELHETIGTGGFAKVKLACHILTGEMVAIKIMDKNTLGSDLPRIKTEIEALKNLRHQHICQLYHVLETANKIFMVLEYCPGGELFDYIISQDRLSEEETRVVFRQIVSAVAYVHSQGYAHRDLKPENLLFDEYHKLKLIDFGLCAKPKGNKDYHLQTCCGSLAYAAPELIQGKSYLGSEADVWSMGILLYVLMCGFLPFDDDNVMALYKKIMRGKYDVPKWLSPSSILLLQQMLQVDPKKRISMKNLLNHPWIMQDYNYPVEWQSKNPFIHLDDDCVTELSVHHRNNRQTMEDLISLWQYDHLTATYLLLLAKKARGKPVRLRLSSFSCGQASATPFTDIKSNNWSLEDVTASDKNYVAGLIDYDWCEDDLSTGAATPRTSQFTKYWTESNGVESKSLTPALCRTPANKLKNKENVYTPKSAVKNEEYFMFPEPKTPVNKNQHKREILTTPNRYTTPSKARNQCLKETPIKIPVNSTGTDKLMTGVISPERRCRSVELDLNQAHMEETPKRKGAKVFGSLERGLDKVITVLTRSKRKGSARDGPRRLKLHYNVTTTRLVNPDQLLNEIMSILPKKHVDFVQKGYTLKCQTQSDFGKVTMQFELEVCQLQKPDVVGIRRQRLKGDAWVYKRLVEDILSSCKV
Target sequence in this assay (Q96SW2 whole entry): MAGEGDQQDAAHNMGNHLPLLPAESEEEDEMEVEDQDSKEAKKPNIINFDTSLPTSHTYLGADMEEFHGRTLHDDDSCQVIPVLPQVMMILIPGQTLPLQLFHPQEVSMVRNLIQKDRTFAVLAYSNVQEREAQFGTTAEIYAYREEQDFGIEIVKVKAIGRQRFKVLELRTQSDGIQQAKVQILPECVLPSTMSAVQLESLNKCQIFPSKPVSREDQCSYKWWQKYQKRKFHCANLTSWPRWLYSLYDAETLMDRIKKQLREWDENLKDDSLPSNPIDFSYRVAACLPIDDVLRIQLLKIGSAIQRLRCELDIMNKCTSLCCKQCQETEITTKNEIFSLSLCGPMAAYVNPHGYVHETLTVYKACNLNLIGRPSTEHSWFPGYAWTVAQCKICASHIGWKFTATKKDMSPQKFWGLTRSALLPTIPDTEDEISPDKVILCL

[2] = target: T1, Protein cereblon/Maternal embryonic leucine zipper kinase; test: PROTAC activity at CRBN/MELK in human Ramos cells assessed as residual activity at 5 uM measured after 48 hrs by immunoblot analysis relative to control; type: cell-based
Target sequence in this assay (Q14680 whole entry, looked up): as the sequence (Q14680 whole entry) above
Target sequence in this assay (Q96SW2 whole entry, looked up): as the sequence (Q96SW2 whole entry) above

[3] = Selectivity ratio of CC50 for human MDA-MB-231 cells to IC50 for human Ramos cells
Ramos [4] = test: Cytotoxicity against human Ramos cells assessed as inhibition of cell growth measured after 72 to 96 hrs by CCK-8 method; type: functional, cell-based
Method in brief: (§2)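 Ramos grown in RPMI 1640 with 10% FBS, 1% pen-strep, 1% NEAA and 50 μM 2-mercaptoethanol at 37°C, 5% CO₂. Plated at 3000 cells/well with compound diluted in medium from DMSO stock. Incubated 72–96 h, then CCK-8 added for 4 h. Absorbance read at 450 nm, normalized to DMSO-treated cells. EC50 from nonlinear regression.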

MDA-MB-231 = test: Cytotoxicity against human MDA-MB-231 cells assessed as inhibition of cell growth measured after 72 to 96 hrs by CCK-8 method; type: functional; settings: time 72-96 hrs
Method in brief: as §2, with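 “MDA-MB-231” for “Ramos”, “DMEM” for “RPMI 1640”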

DOHH-2 = test: Upregulation of MELK mRNA level in human DOHH-2 cells at 20 uM incubated for 24 hrs by qPCR analysis; type: functional, cell-based
Ramos [5] = test: Induction of apoptosis in human Ramos cells at 20 uM measured after 24 hrs by calcein-AM/propidium iodide staining based fluorescence microscopic analysis; type: functional, cell-based
Method in brief: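 Ramos cells, 2×10^5 per well in 12-well plates, exposed to compound or DMSO for 24 h. Washed in cold PBS, then stained with calcein-AM/propidium iodide working solution for 30 min at 37°C in the dark. Examined by fluorescence microscopy.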

Ramos [6] = test: Induction of apoptosis in human Ramos cells assessed as necrotic cells at 20 uM measured after 24 hrs by Annexin V-FITC and propidium iodide staining based flow cytometry analysis (reference value: 0.34%); type: functional
Method in brief: (§3)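 Ramos cells, 1×10^6 per well in 6-well plates, treated with compound or DMSO for 24 h. Washed in cold PBS, resuspended in Annexin V binding buffer, stained with Annexin V-FITC and propidium iodide. Populations quantified by flow cytometry.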

Ramos [7] = test: Induction of apoptosis in human Ramos cells assessed as early apoptotic cells at 20 uM measured after 24 hrs by Annexin V-FITC and propidium iodide staining based flow cytometry analysis (reference value: 9.69%); type: functional; method in brief: as §3
[8] = target: T1, Protein cereblon/Maternal embryonic leucine zipper kinase; test: PROTAC activity at CRBN/MELK in human Ramos cells assessed as degradation of MELK at 20 uM pretreated with MLN4924 followed by compound addition and measured after 24 hrs by immunoblot analysis; type: cell-based
Target sequence in this assay (Q14680 whole entry, looked up): as the sequence (Q14680 whole entry) above
Target sequence in this assay (Q96SW2 whole entry, looked up): as the sequence (Q96SW2 whole entry) above

[9] = target: T1, Protein cereblon/Maternal embryonic leucine zipper kinase; test: PROTAC activity at CRBN/MELK in human Ramos cells assessed as inhibition of mTOR phosphorylation measured after 24 hrs Western blot analysis; type: cell-based; method in brief: as §1
Target sequence in this assay (Q14680 whole entry): as the sequence (Q14680 whole entry) above
Target sequence in this assay (Q96SW2 whole entry): as the sequence (Q96SW2 whole entry) above

Ramos [10] = test: Induction of apoptosis in human Ramos cells assessed as viable cells at 20 uM measured after 24 hrs by Annexin V-FITC and propidium iodide staining based flow cytometry analysis (reference value: 84.9%); type: functional; settings: read-out: Activity; method in brief: as §3
Ramos [11] = test: Upregulation of MELK mRNA level in human Ramos cells at 20 uM incubated for 24 hrs by qPCR analysis; type: functional, cell-based
Method in brief: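 Ramos cells in 6-well plates exposed to 20 μM compound or DMSO for 24 h. MELK mRNA measured by qPCR with MELK-specific primers. Relative expression by the 2^-ΔΔCt method, normalized to 18S mRNA (actin also stated as internal control). Run in triplicate.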

[12] = target: T1, Protein cereblon/Maternal embryonic leucine zipper kinase; test: PROTAC activity at CRBN/MELK in human Ramos cells assessed as induction of MELK degradation by immunoblot analysis relative to control; type: cell-based; method in brief: as §1
Target sequence in this assay (Q14680 whole entry, looked up): as the sequence (Q14680 whole entry) above
Target sequence in this assay (Q96SW2 whole entry, looked up): as the sequence (Q96SW2 whole entry) above

Ramos [13] = test: Induction of cell cycle arrest in human Ramos cells assessed as accumulation of cells at G2/M phase at 10 uM measured after 24 hrs by propidium iodide staining based flow cytometry analysis; type: functional
Method in brief: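 Ramos cells exposed to compound or DMSO for 24 h, washed in cold PBS and fixed overnight in 70% ethanol. Stained with propidium iodide for 30 min at 37°C in the dark. Cell-cycle phase distribution determined by flow cytometry.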

HUVEC = test: Cytotoxicity against human HUVEC cells at 4 uM measured after 24 hrs by tube formation assay; type: toxicity, cell-based
Method in brief: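 HUVEC, 3×10^4 cells/well, seeded on Matrigel-coated wells (Matrigel set 4 h at 37°C) in medium containing compound. Tubes imaged by optical microscopy and quantified by image analysis. Three independent experiments.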

[14] = target: T1, Protein cereblon/Maternal embryonic leucine zipper kinase; test: PROTAC activity at CRBN/MELK in human Ramos cells assessed as degradation of MELK by measuring half life at 20 uM measured for 48 hrs by Western blot analysis; type: cell-based
Target sequence in this assay (Q14680 whole entry, looked up): as the sequence (Q14680 whole entry) above
Target sequence in this assay (Q96SW2 whole entry, looked up): as the sequence (Q96SW2 whole entry) above

[15] = target: T1, Protein cereblon/Maternal embryonic leucine zipper kinase; test: PROTAC activity at CRBN/MELK in human Ramos cells assessed as inhibition of mTOR phosphorylation at upto 64 uM measured after 24 hrs Western blot analysis; type: cell-based; method in brief: as §1
Target sequence in this assay (Q14680 whole entry, looked up): as the sequence (Q14680 whole entry) above
Target sequence in this assay (Q96SW2 whole entry, looked up): as the sequence (Q96SW2 whole entry) above

Ramos [16] = test: Induction of apoptosis in human Ramos cells assessed as late apoptotic cells at 20 uM measured after 24 hrs by Annexin V-FITC and propidium iodide staining based flow cytometry analysis (reference value: 5.05%); type: functional; method in brief: as §3
[17] = target: T1, Protein cereblon/Maternal embryonic leucine zipper kinase; test: PROTAC activity at CRBN/MELK in human Ramos cells assessed as degradation of MELK at 20 uM pretreated with MG132 followed by compound addition and measured after 24 hrs by immunoblot analysis; type: cell-based
Target sequence in this assay (Q14680 whole entry, looked up): as the sequence (Q14680 whole entry) above
Target sequence in this assay (Q96SW2 whole entry, looked up): as the sequence (Q96SW2 whole entry) above

In the case of CC(C)COc1cnccc1-c1cnn(-c2ccc(N3CCN(Cc4cn(CCOCCOCCOCCOCCNc5ccc6c(c5)C(=O)N(C5CCC(=O)NC5=O)C6=O)nn4)CC3)cc2)c1 (centres undefined), the DC50 [1] is reported as less than 5 µM and the Activity [2] is reported as 42.7%.
For COc1cc(-c2cn[nH]c2)ccc1C(=O)Nc1ccc2c(c1)CCNCC2, the “Ratio CC50/IC50” value [3] was 0.9, the IC50 (Ramos [4]) was 9.1 µM and the CC50 (MDA-MB-231) was 7.9 µM.
CC(C)COc1cnccc1-c1cnn(-c2ccc(N3CCN(Cc4cn(CCOCCNc5ccc6c(c5)C(=O)N(C5CCC(=O)NC5=O)C6=O)nn4)CC3)cc2)c1 (centres undefined) gave a DC50 [1] of less than 5 µM and an Activity [2] of 49.3%.
Molecule CC(C)COc1cnccc1-c1cnn(-c2ccc(N3CCN(Cc4cn(CCOCCOCCOCCNc5ccc6c(c5)C(=O)N(C5CCC(=O)NC5=O)C6=O)nn4)CC3)cc2)c1 (centres undefined) has a DC50 [1] of less than 5 µM and an Activity [2] of 49.6%.
In the case of CN1CCN(c2ccc(-n3cc(-c4ccncc4OCC4CCNCC4)cn3)cc2)CC1, the “Ratio CC50/IC50” value [3] is reported as 0.7, the IC50 (Ramos [4]) is reported as 3.4 µM and the CC50 (MDA-MB-231) is reported as 2.3 µM.
In the case of CC(C)COc1cnccc1-c1cnn(-c2ccc(N3CCN(Cc4cn(CCCCCCCNc5ccc6c(c5)C(=O)N(C5CCC(=O)NC5=O)C6=O)nn4)CC3)cc2)c1 (centres undefined), the DC50 [1] is reported as less than 5 µM and the Activity [2] is reported as 37.7%.
In the case of CC(C)COc1cnccc1-c1cnn(-c2ccc(N3CCN(Cc4cn(CCOCCOCCNc5ccc6c(c5)C(=O)N(C5CCC(=O)NC5=O)C6=O)nn4)CC3)cc2)c1 (centres undefined), the Activity (DOHH-2) is reported as “Active”, the “Ratio CC50/IC50” value [3] is reported as 7.6 and the Activity (Ramos [5]) is reported as “Active”. The DC50 [1] was 2.1 µM, the Activity (Ramos [6]) was 0.25% and the Activity (Ramos [7]) was 42.1%. The Activity [8] was “inactive”, the EC50 [9] was 2.3 µM and the EC50 (Ramos [4]) was 1.8 µM. For the same molecule, the viability at 20 µM (Ramos [10]) was 44.9%, the Activity [2] was 14.3% and the Activity (Ramos [11]) was “Active”. For the same molecule, the Emax [12] was 91.6%, the Activity (Ramos [13]) was “Active” and the Activity (HUVEC) was “Non-Toxic”. The T1/2 [14] was less than 3 h, the Activity [15] was “Active” and the Activity (Ramos [16]) was 12.8%. The CC50 (MDA-MB-231) was 13.8 µM and the Activity [17] was “inactive”.
